The results in this text go back to ChEMBL document CHEMBL5030567, “Macrocyclic Inhibitors of HGF-Activating Serine Proteases Overcome Resistance to Receptor Tyrosine Kinase Inhibitors and Block Lung Cancer Progression” (J Med Chem, 2021).

pIC50: −log10 of the molar value. Calls of active or inactive are those of the source. The calls are words filed in the database; no cut-off is given here. Numbered stars: 1 amine (or outer) side, 2 acyl side, 3 side chain; on linkers, the order of the positions; unused ones are H or OH. Square brackets hold non-standard residues; d marks the D form. Peptide text beside a SMILES is read from it. X1 = N=C(N)NCCC[C@H](N[*:1])C(=O)c1nc2ccc(C(=O)[*:2])cc2s1

Data set [1] deals with NCI-H596. As to the kind of experiment: Inhibition of pro-HGF stimulated cell growth in human H596 cells at 10 uM by ELISA. The format is functional, cell-based. On the technique in general: In an ELISA, binding on a coated surface is turned into a signal by an enzyme label.
Data set [2] in a line: Toxicity in NSG mouse assessed as body weight loss at 20 to 100 mg/kg, ip administered for 7 days. The format is organism-based. Particulars: in vivo, dose 20-100 mg/kg, time 7 day.
Data set [3] is described as follows: Acute toxicity in NSG mouse at 20 to 100 mg/kg, ip administered for 7 days. The format is organism-based. Particulars: in vivo, dose 20-100 mg/kg, time 7 day.
A short description of data set [4]: Toxicity in hHGF knock in NSG mouse xenografted with human NCI-H596 cells at 50 mg/kg, ip administered daily for 25 days. The format is organism-based. The settings on record: in vivo, 600 h, time 25 day.
Data set [5] relates to EBC-1. The data set can be described thus: Cytotoxicity against human EBC-1 cells assessed as reduction in cell viability preincubated with compound and pro-HGF for 24 hrs followed by JNJ-38877605 addition and measured after 48 hrs by CellTiter-Glo assay. The format is functional, cell-based. The settings on record: time 72.0 hrs. An outline of the steps:
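EBC-1 cells pre-incubated 24 h with pro-HGF (100 ng/ml) with or without compound (1 µM), then given MET kinase inhibitor JNJ-38877605 (25 nM). Viability read by CellTiter-Glo after 48 h. Means±S.E.M., n=3; one-way ANOVA with Dunnett's test.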
Background: Cellular ATP, detected with luciferase, serves as a proxy for viable cell number.

Data set [6] deals with T1, Suppressor of tumorigenicity 14 protein (Homo sapiens, UniProt Q9Y5Y6).
T1 sequence (Q9Y5Y6 whole entry): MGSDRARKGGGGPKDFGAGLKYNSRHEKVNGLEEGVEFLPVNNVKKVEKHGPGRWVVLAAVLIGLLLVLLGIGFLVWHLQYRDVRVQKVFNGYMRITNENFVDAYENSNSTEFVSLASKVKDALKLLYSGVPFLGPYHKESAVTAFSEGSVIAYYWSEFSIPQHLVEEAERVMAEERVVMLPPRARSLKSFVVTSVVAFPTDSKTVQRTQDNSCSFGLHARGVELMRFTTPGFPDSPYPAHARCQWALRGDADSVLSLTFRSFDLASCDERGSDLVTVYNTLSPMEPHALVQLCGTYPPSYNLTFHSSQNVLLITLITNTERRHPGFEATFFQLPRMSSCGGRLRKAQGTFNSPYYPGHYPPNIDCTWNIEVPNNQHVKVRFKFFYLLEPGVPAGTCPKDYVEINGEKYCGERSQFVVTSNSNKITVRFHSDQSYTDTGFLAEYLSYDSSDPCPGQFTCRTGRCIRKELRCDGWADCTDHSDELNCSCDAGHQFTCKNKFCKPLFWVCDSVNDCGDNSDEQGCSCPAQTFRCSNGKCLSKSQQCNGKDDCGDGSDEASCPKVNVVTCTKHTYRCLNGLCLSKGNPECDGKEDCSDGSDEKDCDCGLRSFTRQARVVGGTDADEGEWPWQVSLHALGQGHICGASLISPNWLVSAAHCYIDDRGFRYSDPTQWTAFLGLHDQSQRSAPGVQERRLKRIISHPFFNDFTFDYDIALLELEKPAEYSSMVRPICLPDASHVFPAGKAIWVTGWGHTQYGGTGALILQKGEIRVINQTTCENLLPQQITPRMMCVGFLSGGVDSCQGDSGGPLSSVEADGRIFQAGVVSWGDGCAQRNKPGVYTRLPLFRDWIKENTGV
The data set can be described thus: Inhibition of recombinant human N-terminal met-His6-tagged matriptase catalytic domain (Gly596 to Val855 residues) expressed in Escherichia coli using Boc-QAR-AMC as substrate preincubated for 30 mins followed by substrate addition by fluorescence based assay. An outline of the steps: (§1)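 Inhibitor in 11-point serial dilution (0-20 µM final, 2% DMSO) pre-incubated 30 min at room temperature with enzyme in TNC buffer (25 mM Tris, 150 mM NaCl, 5 mM CaCl2, 0.01% Triton X-100, pH 8). […] Hepsin activated beforehand 24 h at 37°C. Fluorescence ex 380/em 460 nm kinetic; four-parameter fit of velocities; mean of three experiments.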

Data set [7] deals with Serine protease hepsin (Homo sapiens, UniProt P05981). As to the kind of experiment: Inhibition of recombinant human C-terminal 10-His tagged hepsin (Arg45 to Leu417) expressed in mouse myeloma cells using Boc-QAR-AMC as substrate preincubated for 30 mins followed by substrate addition by fluorescence based assay. In kind it is single protein. The method in brief: as §1
The target of data set [8] is Coagulation factor X (Homo sapiens, UniProt P00742). As to the kind of experiment: Inhibition of recombinant C-terminal 10His-tagged human coagulation factor 10a (Leu24 to Lys488 residues) expressed in baculovirus infected Sf9 insect cells using Bz-Ile-Glu-Gly-Arg-pNA as substrate preincubated for 30 mins followed by substrate addition by chromogenic assay.
Data set [9] in a line: Stability in mouse plasma assessed as half life. The format is ADME, cell-free.
The nature of data set [10]: Stability in human plasma assessed as half life. In kind it is ADME, cell-free.
Data set [11] in a line: Plasma protein binding in mouse assessed as unbound fraction. The format is ADME, cell-free.
Data set [12] is described as follows: Stability in mouse liver microsomes assessed as half life. In kind it is ADME, Microsome. (In general: Microsomes from liver hold many membrane-bound enzymes, among them those of drug oxidation.)
In data set [13] the target is T2, Suppressor of tumorigenicity 14 protein (Homo sapiens) (UniProt Q9Y5Y6).
T2 sequence (whole entry): T1 sequence (Q9Y5Y6 whole entry)
As to the kind of experiment: Inhibition of recombinant human N-terminal met-His6-tagged matriptase catalytic domain (Gly596 to Val855 residues) expressed in Escherichia coli mediated pro-HGF activation preincubated for 30 mins followed by pro-HGF addition and measured after 1 hr by immunoblotting analysis. An outline of the steps:
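Recombinant pro-HGF (10 ng) incubated one hour with matriptase (1 nM), hepsin (10 nM) or HGFA (5 nM), with or without inhibitor. Processing detected by immunoblot with a polyclonal antibody recognizing pro-HGF and the HGF alpha and beta chains; active HGF served as positive control.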

For data set [14], the system named is HCC827. As to the kind of experiment: Cytotoxicity against human HCC827 cells assessed as reduction in cell viability at 0.1 to 1 uM after 72 hrs by crystal violet staining based assay. Particulars: dose 0.1-1 µM.
Data set [15] has as its system HCC827. As to the kind of experiment: Cytotoxicity against human HCC827 cells assessed as reduction in cell viability at 0.1 to 1 uM after 72 hrs in presence of pro-HGF by crystal violet staining based assay. The settings on record: dose 0.1-1 µM.

A word on the pIC50: it is the negative decadic logarithm of the IC50, by convention in mol/L. For orientation: fraction unbound means free concentration divided by total concentration.

With `CC(=O)N[C@@H](CO)C(=O)N[C@@H](CCCCN)C(=O)N[C@@H](CC(C)C)C(=O)N[C@@H](CCCNC(=N)N)C(=O)c1nc2ccc(C(=O)N[C@H](C(N)=O)C(C)C)cc2s1` (Ac-SKL[X1]V-NH2), the inhibition result in data set [1] and in data set [13] was “Active” each time. Also, the Activity entry in [2], in data set [3] and in [4] was “Non-Toxic” each time. The result in [5] and in data set [15] was Active. Also, the negative-log IC50 (pIC50) was 7.68 in data set [6], 9.42 in data set [7] and 6.11 in data set [8]. Besides, the values for the t1/2 in data set [9], in data set [10] and in [12] were 3.07 h, 2.33 h and > 2.42 h, respectively. The fraction unbound in [11] was determined as 0.167. Also, the result in [14] was inactive.
